Entries after “also recorded” stand apart in the source; their conditions may differ.
B1: DDB_G0275301: OCRL-Interacting Bar domain Protein of D. discoideum (protein)
chain: MFKKGLDVLSKTKNAAVSSMTELETESDEVQNAKVALKNMKWSIKLLIQLAKNYFATSDKQVQQGTAFSVILQRFSEKISHTNYIINQTLPLSDSLREVGEGIKNSSTYFQQYTQIFCDKFATNIEALYVGHVKKVATLEKQQEESRIKYNNALNYLKSTQKSGHTGTKLAEKTTEYENAKAYYEQISLNLISATNDMVNYVQREVAVQMKQFVAEQQLMVQECIKMWVIAENKLFNSQSPVNTTSTTSPNTYGDYNNNANTVNLSKLSLDKEEQPPQPYQPPQQHSPPQQTFHQSPPTDFSSQHQQYSFDQSSPQETYQPPQQQQPEGQKSPNPFDDKNPFDN
B2: Frabin-GFP: full length Frabin-GFP expressed in Cos7 cells (protein)
chain: MEEIKPASASCVSKEKPSKVSDLISRFEGGSSLSNYSDLKKESAVNLNAPRTPGRHGLTTTPQQKLLSQHLPQRQGNDTDKTQGAQTCVANGVMAAQNQMECEEEKAATLSSDTSIQASEPLLDTHIVNGERDETATAPASPTTDSCDGNASDSSYRTPGIGPVLPLEERGAETETKVQERENGESPLELEQLDQHHEMKETNEQKLHKIANELLLTERAYVNRLDLLDQVFYCKLLEEANRGSFPAEMVNKIFSNISSINAFHSKFLLPELEKRMQEWETTPRIGDILQKLAPFLKMYGEYVKGFDNAMELVKNMTERIPQFKSVVEEIQKQKICGSLTLQHHMLEPVQRIPRYEMLLKDYLRKLPPDSLDWNDAKKSLEIISTAASHSNSAIRKMENLKKLLEIYEMLGEEEDIVNPSNELIKEGQILKLAARNTSAQERYLFLFNNMLLYCVPKFSLVGSKFTVRTRVGIDGMKIVETQNEEYPHTFQVSGKERTLELQASSAQDKEEWIKALQETIDAFHQRHETFRNAIAKDNDIHSEVSTAELGKRAPRWIRDNEVTMCMKCKEPFNALTRRRHHCRACGYVVCWKCSDYKAQLEYDGGKLSKVCKDCYQIISGFTDSEEKKRKGILEIESAEVSGNSVVCSFLQYMEKSKPWQKAWCVIPKQDPLVLYMYGAPQDVRAQATIPLLGYVVDEMPRSADLPHSFKLTQSKSVHSFAADSEELKQKWLKVILLAVTGETPGGPNEHPATLDDHPEPKKKSEC
modifications: left off: GFP, end not stated, kept
B3: GxcU: putative Rho-GEF of D. discoideum (protein)
chain: MDTKNKEILGSTIKAWIGRKRYKTMMVNKTNRDKVAKEILDTEQIYVRNLETIVQFYLKPLRNINPPLLSPKSIQIIFGHIEDLLSLNTELLTSIQDRMTTWYQDKRLGDIFTKMAPYLKVYTEYCGNYDKAVARLKQKSDESRDLQMFLKRVTSENSFGLDLNSLLVTPIQRIPRYKLLLQSLIQLTPVEFSDYPTLAKALENVALVADHINESIREKQNSEKILTIQKRFTGQCPPLLAPLRTFIREGSLTKVCRKDHKKRWFILFSDALVYGNRIDTAVGNPIYKFHRLLPLSNTKIANLDDTKHKNSFQLIHPIKSFTLIADTEQEKSSWMNSFSDAQNFLLRNEGSVARMNKQYRSINILKPKEEETVSTAPVWIPDSEAIQCMECTIKFTTIRRRHHCRRCGNVVCGKCSEQKWTLDQYKKDARVCKTCYNYLSISSSRSNENNVSSSNNLSTPTSTFTATTATATAPFGTLTDGASLADVSSDSEGEDNSSSINDSNPDMPIINGLSSIQIDNTPVILNTVNPSPPLLSQPQPQQPQQPQLQPLQQPLQQPPQPPQPPQTNHKSFIATHTAYNKENSLKSTSPSSSFIETSTSTSASTSTSTSTSTSTSTSTSTSTSTSTSNSTSNSTLTPGPPMLSKSNAGNSSLLDFCKSYIQNSPNVSPAKVEKHKHSSSSSSASNSPMQSRTNLDIPSTTTTSTSKGSISPTQSSESIVLPELKPITHDPLVTSNNSSSTLKVNQPIQHTNSSSKLNVIVSTPQTTQTTENNVNNTNTNTTTTNNNNNNNNNNNNNNNNNNNNNNNNNNNNSDVSSPKPTTKSLPPTPPTKKLPPTPPPKPLPPQPTLPQQPTLPPQPNLPPQPNLPPQPNLPPQPNLPPQPNLPQQPDLSQPPPQQQQQPTLDQAPPRPPKPNQDSRSQSFLCISSTVNSTPPTPPPKRIISTHPANTSFIYQPQQYVSSPNINNVPPPLPPPRIKSQAPIQRD
B4: DDB_G0280015: PH domain Interacting with OCRL, 741 amino acid protein of D. discoideum (protein)
chain: MESSSMTTNNNNNNSTISPSSSTTSISTSKNNDFLTLHKAYIDEWLMVSFLPILKTTYDGENNFYDISNLNIKNVNQRNIPFSEQLFALDRQFQNLINQWEKLSRSDQQRAAKIESYQQSFYTFIDRIKSTLEKTMVELGGSLEDSNFLAAAISLKEKQSKNKRLTIMARSRISPGGTSSTQYQHQMHLTGPISIVWNEILIIITRKVNEEVVRLQTENINNNIKNINNSEFNITNDIYQFNNNNLTQANKLEINNQRQKLYQQALSNIVPMLFEWRIMMANAQKVISEEKRFKVNPFIPTTVYDHNSSSFISAPILISTTNKTATTLLNNLNNNNIINNNNNNNNNNNNNNNNNNNNNNNNNSSSNSNNNNNSPISNSPSSSSPSPSSPTLTNRPSFINYDNQNNENNINNNNNNENNIGNNNINNNNSNENSDNKFSEEINISSSPPGTSGMTNSTSNLPTIASPTSWTKAVKRPAMSSSGGNIPILNNLGTSLNNNNNNKQIQDNNNNNLNTINANSNGNNNNSSNNVNSENNNIPTGGIIKQGWMKKRGTKNKSWKKRYFILDMKKTLRYYKDNSKIPHGNNSNNSGGGSSSNNNNCNSGNNNNGLNGGSGKGDQVNGNNISLPIGNNPHFHSSSGSGIPTTSPSMSSSSTSLENNDILSSFDHLKYKGSIDLYTSLVVAIKPSTFNVNINNSGSFKEDNNSYFGMDIITPSRTWNFCCESSKSMEDWLIVLKSANK

What was measured:
[1] = system: human OCRL ASHRhoGAP domain; experiment: Peptide array overlay with GST-hOCRL-ASHRhoGAP; format: binding; conditions: summary statement, test not specified at the place
[2] = system: endogenous OCRL (mouse brain extracts); experiment: GST-F&H peptide pull down of endogenous OCRL from mouse brain extracts; format: binding; conditions: GST fusions of 13 amino acid F&H motif peptides, Ses2 and APPL1 as positive controls
[3] = system: F&H surface of Dd5P4 (GFP-Dd5P4 WT vs W620A); experiment: GFP immunoprecipitation and mass spectrometry of GFP-Dd5P4 interactors; format: binding, Dictyostelium discoideum; conditions: triplicate GFP immunoprecipitates; Dd5P4- cells expressing GFP-Dd5P4 WT vs W620A; label-free quantitation
How it was run: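 Cells were grown to 80% confluency in HL5 (glucose, vitamins, trace elements), with fusion strains under 5 µg/ml G418. Lysis buffer: 20 mM Tris pH 8, 10% glycerol, 100 mM NaCl, 1 mM EDTA, 1 mM DTT. Untransfected WT cells served as negative control. Beads were digested overnight with trypsin at 37°C, then StageTip-desalted. C18 nanoLC used a 95-min 5–30% acetonitrile gradient into a Q Exactive, with data-dependent top-10 MS/MS.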

[4] = system: endogenous OCRL (Cos7 cells); experiment: Frabin-GFP anti-GFP co-immunoprecipitation with endogenous OCRL in Cos7 cells; format: binding; conditions: full length Frabin-GFP, GFP-trap beads, Western blot
How it was run: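 Frabin-GFP expressed in Cos7 cells by nucleofection, then pulled down on GFP-trap beads and washed extensively. Western blot detected Frabin-GFP with anti-GFP antibody and endogenous OCRL with mouse anti-human OCRL antibody.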

| Molecule | enrichment in GFP-Dd5P4 immunoprecipitates [3] | further results |
| --- | --- | --- |
| AFHQRHETFRNAI* [Frabin] |  | strength of Frabin F&H peptide interaction with OCRL [1]: strong; enrichment of endogenous OCRL by GST-F&H peptide [2]: specifically enriched endogenous OCRL |
| DDB_G0284853: mycBP2/Highwire-like protein of D. discoideum | specifically enriched in precipitates from GFP-Dd5P4-expressing cells versus negative control precipitates, but not in precipitates from GFP-Dd5P4^W620A-expressing cells |  |
| B1 | specifically enriched in precipitates from GFP-Dd5P4-expressing cells versus negative control precipitates, but not in precipitates from GFP-Dd5P4^W620A-expressing cells |  |
| B2 |  | coprecipitation of endogenous OCRL with Frabin-GFP [4]: weak but specific interaction with endogenous OCRL; also recorded: weak, albeit specific, coprecipitation with OCRL |
| B3 | specifically enriched in precipitates from GFP-Dd5P4-expressing cells versus negative control precipitates, but not in precipitates from GFP-Dd5P4^W620A-expressing cells |  |
| B4 | specifically enriched in precipitates from GFP-Dd5P4-expressing cells versus negative control precipitates, but not in precipitates from GFP-Dd5P4^W620A-expressing cells |  |

Reference: publication PMC6743453 (Molecular Biology of the Cell, 2019)
